From ChEMBL document CHEMBL1129540, “Synthesis and cytotoxicity of 1,2-disubstituted naphth[2,3-d]imidazole-4,9-diones and related compounds” (1996)

Tests used:
Format in all cases: functional
[1] = tested on: ACHN; test: In vitro inhibitory activity against renal ACHN cancer cell line; settings: Homo sapiens
Method in brief: (§1)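 Tested in the National Cancer Institute's in vitro disease-oriented tumor cell line screen. Dose-response curves were recorded for each cell line, and values are reported as log GI50, the compound concentration that inhibits cell growth by 50%.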

[2] = tested on: DU-145; test: In vitro inhibitory activity against prostate DU-145 cancer cell line; settings: Homo sapiens; method in brief: as §1
[3] = tested on: HCT-116; test: In vitro inhibitory activity against colon HCT116 cancer cell line; settings: Homo sapiens; method in brief: as §1
[4] = tested on: HOP-92; test: In vitro inhibitory activity against non small lung HOP-92 cancer cell line; settings: Homo sapiens; method in brief: as §1
[5] = tested on: IGROV-1; test: In vitro inhibitory activity against ovarain IGROV1 cancer cell line; settings: Homo sapiens; method in brief: as §1
[6] = tested on: K562; test: In vitro inhibitory activity against leukemia K-562 cancer cell line; settings: Homo sapiens; method in brief: as §1
[7] = tested on: MCF7; test: In vitro inhibitory activity against breast MCF-7 cancer cell line; settings: Homo sapiens; method in brief: as §1
[8] = tested on: MDA-N; test: In vitro inhibitory activity against breast MDA-N cancer cell line; settings: Homo sapiens; method in brief: as §1
[9] = tested on: Malme-3M; test: In vitro inhibitory activity against melanoma MALME-3M cancer cell line; settings: Homo sapiens; method in brief: as §1
[10] = tested on: OVCAR-3; test: In vitro inhibitory activity against ovarain OVCAR-3 cancer cell line; settings: Homo sapiens; method in brief: as §1
[11] = tested on: PC-3; test: In vitro inhibitory activity against prostate PC-3 cancer cell line; settings: Homo sapiens; method in brief: as §1
[12] = tested on: RXF 393; test: In vitro inhibitory activity against renal RXF-393 cancer cell line; settings: Homo sapiens; method in brief: as §1
[13] = tested on: U-251; test: In vitro inhibitory activity against CNS U-251 cancer cell line; settings: Homo sapiens; method in brief: as §1
[14] = tested on: UACC-62; test: In vitro inhibitory activity against melanoma UACC-62 cancer cell line; settings: Homo sapiens; method in brief: as §1
[15] = tested on: NCI-H522; test: In vitro inhibitory activity against non small lung […]H522 cancer cell line; settings: Homo sapiens; method in brief: as §1
[16] = tested on: HL-60; test: In vitro inhibitory activity against leukemia HL-60(TB) cancer cell line; settings: Homo sapiens
Method in brief: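 Tested in the NCI in vitro disease-oriented human tumour cell line screen. Growth inhibition was read from dose-response curves and reported as log GI50, the compound concentration that inhibits cell growth by 50%.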

[17] = tested on: SF-539; test: In vitro inhibitory activity against CNS SF-539 cancer cell line; settings: Homo sapiens; method in brief: as §1
[18] = tested on: COLO 205; test: In vitro inhibitory activity against colon COLO-205 cancer cell line; settings: Homo sapiens; method in brief: as §1
[19] = In vitro inhibitory activity against small cell lung DMS 273 cancer cell line; settings: Homo sapiens, Cancer cell lines; method in brief: as §1
[20] = In vitro inhibitory activity against small cell lung DMS 114 cancer cell line; settings: Homo sapiens, Cancer cell lines; method in brief: as §1

| SMILES | GI50 [1] | GI50 [2] | GI50 [3] | GI50 [4] | GI50 [5] | GI50 [6] | GI50 [7] | GI50 [8] | GI50 [9] | GI50 [10] | GI50 [11] | GI50 [12] | GI50 [13] | GI50 [14] | GI50 [15] | GI50 [16] | GI50 [17] | GI50 [18] | GI50 [19] | GI50 [20] |
| --- | --- | --- | --- | --- | --- | --- | --- | --- | --- | --- | --- | --- | --- | --- | --- | --- | --- | --- | --- | --- |
| CC/N=C1/C(=O)c2ccccc2C(O)=C1NC(=O)c1cc(OC)cc(OC)c1 | 977 nM | 2690 nM | 417 nM | 1120 nM | 1550 nM | 490 nM | 372 nM | 120 nM | 776 nM | 525 nM | 380 nM | 324 nM | 525 nM | 355 nM | 372 nM | 407 nM | 1910 nM | 3470 nM |  |  |
| O=C(Cc1ccccc1F)NC1=C(Cl)C(=O)c2ccccc2C1=O | 479 nM |  | 427 nM | 1100 nM | 676 nM | 295 nM |  |  | 1700 nM | 933 nM |  | 166 nM | 331 nM | 331 nM | 214 nM | 282 nM | 240 nM | 1910 nM | 1290 nM | 174 nM |
| CCn1c(C)nc2c1C(=O)c1ccccc1C2=O |  |  | 1230 nM | 1620 nM | 2040 nM | 1660 nM | 676 nM |  | 2510 nM | 50.1 nM |  | 27500 nM | 1910 nM | 4900 nM | 240 nM | 16600 nM | 2690 nM | 355 nM | 1660 nM | 275 nM |
